Results collected from several papers.
Compare with care: the assays were run in different laboratories.
Observed: cell growth or viability

`Cc1ccc2nc(-c3ccc(F)cc3)[nH]c2c1` has an IC50 of > 100 µM (human Rhabdomyosarcoma cell; MTT; 48 h).
`Cc1cc(Nc2ccc(C(=O)N/N=C/c3cccc(Oc4ccccc4)c3)cc2)c2cccc(O)c2n1` gave an inhibition of 37.6% (SMMC-7721; MTT; 20 µM).
`CC(=O)O[C@H]1C(=O)[C@@]2(C)[C@H]([C@H](OC(=O)c3ccccc3)[C@]3(O)C[C@H](OC(=O)[C@H](O)[C@@H](NC(=O)c4ccccc4)c4ccccc4)C(C)=C1C3(C)C)[C@]1(OC(C)=O)CO[C@@H]1C[C@@H]2O` gave an IC50 of 6.13 µM (human Rhabdomyosarcoma cell; MTT; 48 h).
For `COc1cc(/C=C/c2cc(/C=C/c3cccnc3)[nH]n2)ccc1O`, the IC50 was 13.6 µM (CHO-K1; SRB; 72 h).
`COc1ccc(-c2nc3ccccc3[nH]2)cc1OC` has an IC50 of > 100 µM (human Rhabdomyosarcoma cell; MTT; 48 h).
The CC50 of `N#C[Se]CCOc1ccccc1Oc1ccccc1` is reported as > 20 µM (Vero; 72 h).
`Cc1ccc2nc(-c3ccncc3)[nH]c2c1` has an IC50 of 28.4 µM (human Rhabdomyosarcoma cell; MTT; 48 h).
With `Cc1cc(Nc2ccc(C(=O)N/N=C/c3ccncc3)cc2)c2cccc(O)c2n1` the inhibition was 17.1% (SMMC-7721; MTT; 20 µM).
The IC50 of `O=C(/C=C(O)/C=C/c1ccccn1)/C=C/c1c[nH]c2ccccc12` is reported as 34.7 µM (CHO-K1; SRB; 72 h).
With `Cc1cc(Nc2ncc(Cl)c(Nc3ccccc3S(=O)(=O)C(C)C)n2)c(OC(C)C)cc1C1CCNCC1` the inhibition was 79.7% (NCI-H3122; MTT; 0.4 µg/mL, 72 h).
The IC50 of `C=CCn1c(-c2ccc(Cl)cc2)nc2ccccc21` is reported as 67.4 µM (human Rhabdomyosarcoma cell; MTT).
`C(=C\c1c[nH]c2ccccc12)/c1cc(/C=C/c2cccs2)[nH]n1` has an IC50 of 16.2 µM (CHO-K1; SRB; 72 h).
For `O=C1CCC(N2C(=O)c3ccc(NS(=O)(=O)c4ccccc4OC(F)(F)F)cc3C2=O)C(=O)N1` (stereo not shown), the EC50 was 0.0425 nM (MHHCALL4; ATP luminescence).
`C=CC(=O)N1CCN(c2nc(=O)n(-c3c(C)ccnc3C(C)C)c3nc(-c4c(O)cccc4F)c(F)cc23)[C@@H](C)C1` has a GI50 of > 10 µM (NCI-H1437; resazurin; 72 h).
`Cc1ccc2nc(-c3ccc([N+](=O)[O-])cc3)n(Cc3ccc(Cl)cc3)c2c1` gave an IC50 of 7.33 µM (human Rhabdomyosarcoma cell; MTT).
`C/C(=N\O)c1ccc(-c2ccc(O)c(Cl)c2)c(Cl)c1O` gave a viability of 80% (NCI-H1299; MTT; 30 µM, 48 h).
With `CC(C)C[C@H](NC(=O)[C@H](Cc1ccccc1)NC(=O)c1cnccn1)B(O)O` the IC50 was 0.0076 µM (COR-L279; ATP luminescence).
`C/C(=N\O)c1ccc(-c2ccc(F)cc2)c(Cl)c1O` gave a viability of 69% (NCI-H1299; MTT; 30 µM, 48 h).
`C[C@@H](Oc1cc(-c2cnn(C3CCNCC3)c2)cnc1N)c1c(Cl)ccc(F)c1Cl` has an inhibition of 32.7% (NCI-H3122; MTT; 0.04 µg/mL, 72 h).
With `C=CCn1c(-c2ccc(Cl)c(Cl)c2)nc2ccccc21` the IC50 was 44.5 µM (human Rhabdomyosarcoma cell; MTT).
With `Cc1cc(Nc2ccc(C(=O)N/N=C/c3ccc[nH]3)cc2)c2cccc(O)c2n1` the inhibition was 16.1% (SMMC-7721; MTT; 20 µM).
`Cc1cc2c(cc1N1C(=O)c3cccc4c(CCCO)ccc(c34)C1=O)n(C)c(=O)n2C` (racemic) gave a GI50 of 7.4 µM (CHL-1; resazurin).
